Measurements from ChEMBL document CHEMBL1944580, “Synthesis of novel sulfonamide-1,2,4-triazoles, 1,3,4-thiadiazoles and 1,3,4-oxadiazoles, as potential antibacterial and antifungal agents. Biological evaluation and conformational analysis studies” (2012).
≈ marks a conversion by molar mass, not a printed value.

How the values were obtained:
[1] = system: Staphylococcus aureus; test: Antibacterial activity against Staphylococcus aureus ATCC 6538 after 24 hrs by micro dilution method; format: functional; conditions: ATCC 6538, 24 h
Outline: (§1)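 Microdilution MIC in 96-well plates. Bacterial suspensions adjusted in sterile saline to 1.0 × 10^5 CFU/ml, giving 1.0 × 10^4 cfu per well in LB broth. Compounds tested at up to 1 mg/ml. Plates incubated 24 h. MIC taken as the lowest concentration with no visible growth under a binocular microscope. OD at 655 nm was also read against a blank and the positive control. Streptomycin and ampicillin were the positive controls.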

[2] = system: Bacillus cereus; test: Antibacterial activity against Bacillus cereus clinical isolate after 24 hrs by micro dilution method; format: functional; outline: as §1
[3] = system: Micrococcus flavus; test: Antibacterial activity against Micrococcus flavus ATCC 10240 after 24 hrs by micro dilution method; format: functional; conditions: ATCC 10240, 24 h; outline: as §1
[4] = system: Listeria monocytogenes; test: Antibacterial activity against Listeria monocytogenes NCTC 7973 after 24 hrs by micro dilution method; format: functional; conditions: NCTC 7973, 24 h; outline: as §1
[5] = system: Pseudomonas aeruginosa; test: Antibacterial activity against Pseudomonas aeruginosa ATCC 27853 after 24 hrs by micro dilution method; format: functional; conditions: ATCC 27853, 24 h; outline: as §1
[6] = system: Enterobacter cloacae; test: Antibacterial activity against Enterobacter cloacae human isolate after 24 hrs by micro dilution method; format: functional; outline: as §1
[7] = system: Salmonella typhimurium; test: Antibacterial activity against Salmonella Typhimurium ATCC 13311 after 24 hrs by micro dilution method; format: functional, Salmonella enterica subsp. enterica serovar Typhimurium; conditions: Salmonella enterica, ATCC 13311, 24 h; outline: as §1
[8] = system: Escherichia coli; test: Antibacterial activity against Escherichia coli ATCC 35210 after 24 hrs by micro dilution method; format: functional; conditions: ATCC 35210, 24 h; outline: as §1
[9] = system: Staphylococcus aureus; test: Antibacterial activity against Staphylococcus aureus ATCC 6538 treated for 24 hrs followed by sub-cultivated for 72 hrs by micro dilution method; format: functional
Outline: (§2)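 2 µl from each well was serially subcultured into 100 µl fresh broth per well and incubated a further 72 h. MBC is the lowest concentration with no visible growth, taken as 99.5% killing of the original inoculum. Streptomycin and ampicillin were the positive controls.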

[10] = system: Bacillus cereus; test: Antibacterial activity against Bacillus cereus clinical isolate treated for 24 hrs followed by sub-cultivated for 72 hrs by micro dilution method; format: functional; outline: as §2
[11] = system: Micrococcus flavus; test: Antibacterial activity against Micrococcus flavus ATCC 10240 treated for 24 hrs followed by sub-cultivated for 72 hrs by micro dilution method; format: functional; outline: as §2
[12] = system: Listeria monocytogenes; test: Antibacterial activity against Listeria monocytogenes NCTC 7973 treated for 24 hrs followed by sub-cultivated for 72 hrs by micro dilution method; format: functional; outline: as §2
[13] = system: Pseudomonas aeruginosa; test: Antibacterial activity against Pseudomonas aeruginosa ATCC 27853 treated for 24 hrs followed by sub-cultivated for 72 hrs by micro dilution method; format: functional; outline: as §2
[14] = system: Enterobacter cloacae; test: Antibacterial activity against Enterobacter cloacae human isolate treated for 24 hrs followed by sub-cultivated for 72 hrs by micro dilution method; format: functional; outline: as §2
[15] = system: Salmonella typhimurium; test: Antibacterial activity against Salmonella Typhimurium ATCC 13311 treated for 24 hrs followed by sub-cultivated for 72 hrs by micro dilution method; format: functional, Salmonella enterica subsp. enterica serovar Typhimurium; conditions: Salmonella enterica; outline: as §2
[16] = system: Escherichia coli; test: Antibacterial activity against Escherichia coli ATCC 35210 treated for 24 hrs followed by sub-cultivated for 72 hrs by micro dilution method; format: functional; outline: as §2
[17] = system: Talaromyces funiculosus; test: Antifungal activity against Penicillium funiculosum ATCC 36839 after 72 hrs by serial dilution method; format: functional; conditions: ATCC 36839, 72 h
Outline: (§3)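 Modified microdilution MIC. Spores were washed from malt agar cultures with sterile 0.85% saline containing 0.1% Tween 80 and adjusted to about 1.0 × 10^5 per 100 µl well in malt broth. Compounds were dissolved in DMSO (1 mg/ml). Plates incubated 72 h at 28 °C. MIC is the lowest concentration with no visible growth under a binocular microscope. Bifonazole and ketoconazole were the references.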

[18] = system: Penicillium ochrochloron; test: Antifungal activity against Penicillium ochrochloron ATCC 9112 after 72 hrs by serial dilution method; format: functional; conditions: ATCC 9112, 72 h; outline: as §3
[19] = system: Trichoderma viride; test: Antifungal activity against Trichoderma viride IAM 5061 after 72 hrs by serial dilution method; format: functional; conditions: IAM 5061, 72 h; outline: as §3
[20] = system: Aspergillus fumigatus; test: Antifungal activity against Aspergillus fumigatus human isolate after 72 hrs by serial dilution method; format: functional; outline: as §3
[21] = system: Aspergillus niger; test: Antifungal activity against Aspergillus niger ATCC 6275 after 72 hrs by serial dilution method; format: functional; conditions: ATCC 6275, 72 h; outline: as §3
[22] = system: Aspergillus flavus; test: Antifungal activity against Aspergillus flavus ATCC 9643 after 72 hrs by serial dilution method; format: functional; conditions: ATCC 9643, 72 h; outline: as §3
[23] = system: Aspergillus versicolor; test: Antifungal activity against Aspergillus versicolor ATCC 11730 after 72 hrs by serial dilution method; format: functional; conditions: ATCC 11730, 72 h; outline: as §3
[24] = system: Fulvia fulva; test: Antifungal activity against Fulvia fulva after 72 hrs by serial dilution method; format: functional; outline: as §3
[25] = system: Talaromyces funiculosus; test: Antifungal activity against Penicillium funiculosum ATCC 36839 treated for 72 hrs followed by sub-cultivated for 5 days by serial dilution method; format: functional
Outline: (§4)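 MFC obtained after the 72 h, 28 °C malt-broth microdilution (spore inoculum about 1.0 × 10^5 per well, compounds from 1 mg/ml DMSO). 2 µl was serially subcultured into 100 µl broth per well and incubated a further 5 days at 28 °C. MFC is the lowest concentration with no visible growth, taken as 99.5% killing of the original inoculum.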

[26] = system: Penicillium ochrochloron; test: Antifungal activity against Penicillium ochrochloron ATCC 9112 treated for 72 hrs followed by sub-cultivated for 5 days by serial dilution method; format: functional; outline: as §4
[27] = system: Trichoderma viride; test: Antifungal activity against Trichoderma viride IAM 5061 treated for 72 hrs followed by sub-cultivated for 5 days by serial dilution method; format: functional; outline: as §4
[28] = system: Aspergillus fumigatus; test: Antifungal activity against Aspergillus fumigatus human isolate treated for 72 hrs followed by sub-cultivated for 5 days by serial dilution method; format: functional; outline: as §4
[29] = system: Aspergillus niger; test: Antifungal activity against Aspergillus niger ATCC 6275 treated for 72 hrs followed by sub-cultivated for 5 days by serial dilution method; format: functional; outline: as §4
[30] = system: Aspergillus flavus; test: Antifungal activity against Aspergillus flavus ATCC 9643 treated for 72 hrs followed by sub-cultivated for 5 days by serial dilution method; format: functional; outline: as §4
[31] = system: Aspergillus versicolor; test: Antifungal activity against Aspergillus versicolor ATCC 11730 treated for 72 hrs followed by sub-cultivated for 5 days by serial dilution method; format: functional; outline: as §4
[32] = system: Fulvia fulva; test: Antifungal activity against Fulvia fulva treated for 72 hrs followed by sub-cultivated for 5 days by serial dilution method; format: functional; outline: as §4

| MIC [1] [µM] | MIC [2] [µM] | MIC [3] [µM] | MIC [4] [µM] | MIC [5] [µM] | MIC [6] [µM] | MIC [7] [µM] | MIC [8] [µM] | MIC [17] [µM] | MIC [18] [µM] | MIC [19] [µM] | MIC [20] [µM] | SMILES | MBC [9] [µM] | MBC [10] [µM] | MBC [11] [µM] | MBC [12] [µM] | MBC [13] [µM] | MBC [14] [µM] | MBC [15] [µM] | MBC [16] [µM] | other results |
| --- | --- | --- | --- | --- | --- | --- | --- | --- | --- | --- | --- | --- | --- | --- | --- | --- | --- | --- | --- | --- | --- |
| 480 (≈ 199 µg/mL) | 240 (≈ 99.5 µg/mL) | 240 (≈ 99.5 µg/mL) | 240 (≈ 99.5 µg/mL) | 480 (≈ 199 µg/mL) | 240 (≈ 99.5 µg/mL) | 240 (≈ 99.5 µg/mL) | 480 (≈ 199 µg/mL) | 120 (≈ 49.7 µg/mL) | 120 (≈ 49.7 µg/mL) | 60 (≈ 24.9 µg/mL) | 120 (≈ 49.7 µg/mL) | CCCCNc1nnc(Cc2cc(OC)c(OC)cc2S(=O)(=O)N(C)C)s1 | 480 (≈ 199 µg/mL) | 240 (≈ 99.5 µg/mL) | 480 (≈ 199 µg/mL) | 480 (≈ 199 µg/mL) | 480 (≈ 199 µg/mL) | 240 (≈ 99.5 µg/mL) | 240 (≈ 99.5 µg/mL) | 480 (≈ 199 µg/mL) | MIC [21]: 60 µM (≈ 24.9 µg/mL); MIC [22]: 120 µM (≈ 49.7 µg/mL); MIC [23]: 120 µM (≈ 49.7 µg/mL); MIC [24]: 60 µM (≈ 24.9 µg/mL); MFC [25]: 240 µM (≈ 99.5 µg/mL); MFC [26]: 240 µM (≈ 99.5 µg/mL); MFC [27]: 120 µM (≈ 49.7 µg/mL); MFC [28]: 240 µM (≈ 99.5 µg/mL); MFC [29]: 120 µM (≈ 49.7 µg/mL); MFC [30]: 240 µM (≈ 99.5 µg/mL); MFC [31]: 240 µM (≈ 99.5 µg/mL); MFC [32]: 120 µM (≈ 49.7 µg/mL) |
| 280 (≈ 99.8 µg/mL) | 280 (≈ 99.8 µg/mL) | 560 (≈ 200 µg/mL) | 420 (≈ 150 µg/mL) | 420 (≈ 150 µg/mL) | 700 (≈ 249 µg/mL) | 420 (≈ 150 µg/mL) | 280 (≈ 99.8 µg/mL) | 140 (≈ 49.9 µg/mL) | 140 (≈ 49.9 µg/mL) | 30 (≈ 10.7 µg/mL) | 140 (≈ 49.9 µg/mL) | CNc1nnc(Cc2cc(OC)c(OC)cc2S(=O)(=O)N(C)C)o1 | 280 (≈ 99.8 µg/mL) | 280 (≈ 99.8 µg/mL) | 840 (≈ 299 µg/mL) | 420 (≈ 150 µg/mL) | 560 (≈ 200 µg/mL) | 840 (≈ 299 µg/mL) | 420 (≈ 150 µg/mL) | 420 (≈ 150 µg/mL) | MIC [21]: 140 µM (≈ 49.9 µg/mL); MIC [22]: 140 µM (≈ 49.9 µg/mL); MIC [23]: 140 µM (≈ 49.9 µg/mL); MIC [24]: 280 µM (≈ 99.8 µg/mL); MFC [25]: 280 µM (≈ 99.8 µg/mL); MFC [26]: 450 µM (≈ 160 µg/mL); MFC [27]: 140 µM (≈ 49.9 µg/mL); MFC [28]: 280 µM (≈ 99.8 µg/mL); MFC [29]: 450 µM (≈ 160 µg/mL); MFC [30]: 450 µM (≈ 160 µg/mL); MFC [31]: 450 µM (≈ 160 µg/mL); MFC [32]: 450 µM (≈ 160 µg/mL) |
